OX1R antag-1 – blocks the human orexin 1 receptor. O43613. OX1R-expressing cells, FRET antagonist read-out. inhibition, % at 6.6 µM. hit rate 1.8% among 330,000. AID 485270; in the data active means inhibition mostly above about 38%, no sharp cut-off; inactive means mostly below about 40%;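 further: 0% = agonist challenge alone and 100% = reference antagonist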
Target sequence (O43613 whole entry, looked up): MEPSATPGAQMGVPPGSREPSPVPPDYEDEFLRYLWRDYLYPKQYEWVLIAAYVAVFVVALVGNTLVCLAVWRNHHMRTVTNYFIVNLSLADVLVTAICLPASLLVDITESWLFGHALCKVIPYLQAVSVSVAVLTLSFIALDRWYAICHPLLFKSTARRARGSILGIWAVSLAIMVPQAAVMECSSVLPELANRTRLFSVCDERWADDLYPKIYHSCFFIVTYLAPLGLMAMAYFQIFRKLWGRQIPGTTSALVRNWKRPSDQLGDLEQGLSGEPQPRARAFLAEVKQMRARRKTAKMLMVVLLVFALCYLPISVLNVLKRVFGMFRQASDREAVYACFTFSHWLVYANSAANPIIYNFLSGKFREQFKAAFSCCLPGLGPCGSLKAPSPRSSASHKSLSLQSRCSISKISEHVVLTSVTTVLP
OX1R antag-2 – human HCRTR1 antagonism; O43613; CHO/OX1R cells, Fluo-8 calcium fluorescence, orexin A; inhibition, % at 5 µM; hit rate 0.43% among 330,000; AID 434989;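 active means inhibition above its plate's threshold, mean inhibition of all tested compounds on the plate plus 3 SD, cut at about 37% in these data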;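 further: 0% = orexin A challenge wells and 100% = SB-334867-A antagonist wells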
TAAR1 agonist – agonists of human TAAR1. Q96RJ0. CHO RD-HGA16 TAAR1, Fluo-8 calcium fluorescence; vehicle wells 0%, saturating PEA agonist 100%. activation, % at 3 µM. hit rate 0.99% among 360,000. AID 624467;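 active means activation above the mean activation of all test compounds in the run plus 3 SD, cut at about 38% in these data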
Target sequence (Q96RJ0 whole entry, looked up): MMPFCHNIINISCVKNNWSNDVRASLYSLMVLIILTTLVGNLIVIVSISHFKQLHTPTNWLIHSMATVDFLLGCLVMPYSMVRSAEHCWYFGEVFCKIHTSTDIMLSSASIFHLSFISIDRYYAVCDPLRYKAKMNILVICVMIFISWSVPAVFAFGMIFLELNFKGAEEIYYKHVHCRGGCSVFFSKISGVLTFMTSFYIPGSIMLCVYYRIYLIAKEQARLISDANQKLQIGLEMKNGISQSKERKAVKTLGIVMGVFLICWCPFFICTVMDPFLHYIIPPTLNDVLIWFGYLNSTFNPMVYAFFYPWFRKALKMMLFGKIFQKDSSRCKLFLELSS
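Benchmarks: low control DMSO, high control PEA (EC100); System: CHO RD-HGA16 cells carrying human TAAR1 plus Gα16; Detection: Fluo-8 fluorescence, 5 s baseline then 140 s kinetic read; Schedule: 17-24 h plating, Fluo-8 75 min 37 °C, 30 min RT; Read-out basis: % activation from peak over basal fluorescence ratio, DMSO-to-PEA scaled.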
CHO parental Ca – counter-screen for OX1R antagonists: effect in parental CHO cells; parental CHO-K1, ATP-induced calcium, Fluo-8 fluorescence; hit rate 0.63% among 330,000; AID 463079; inhibition, % at 5.6 µM;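 active means inhibition above that plate's mean sample inhibition plus 3 SD, cut at about 26% in these data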;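 further: 0% = ATP-challenged DMSO wells and 100% = DMSO wells without ATP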
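material = parental CHO cells | also added = ATP as calcium-mobilizing challenge | dosing = single point at 5.6 µM | detection = intracellular calcium via Fluo-8 no-wash fluorescent dye | read-out = % inhibition | benchmarks = low control ATP plus DMSO, high control DMSO only | repeats = one well per compound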
TAAR1 antag – human TAAR1 antagonism; inhibition, % at 3 µM; CHO RD-HGA16 TAAR1, Fluo-8 calcium fluorescence, antagonist; hit rate 1.5% among 360,000; AID 624466; Q96RJ0;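 active means inhibition above a per-plate cutoff, the mean inhibition of test compounds on that plate plus 3 SD, cut at about 49% in these data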;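 further: 0% = DMSO plus EC80 beta-PEA response and 100% = DMSO alone without agonist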
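test system = CHO RD-HGA16 cells bearing hTAAR1 | replication = singlicate | controls = DMSO-only wells and EC80 β-PEA-stimulated wells | reagent = EC80 β-phenethylamine stimulus | read-out basis = percent inhibition of PEA-evoked calcium signal, max/basal emission ratio | schedule = seeding 17-24 h prior, 75-min 37 °C, 30-min RT dye loading | signal = kinetic Fluo-8 calcium fluorescence measurement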
nonsel antag count – counter-screen for TAAR1 antagonists: nonselective antagonists; shares compounds with TAAR1 antag; counterscreen cell line, calcium fluorescence, antagonist mode; inhibition, % at 3 µM; hit rate 77% among 2,400; AID 651780; in the data active means inhibition above about 22%;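 further: CHO-Ga16 host cells stimulated with ATP at an EC80 level; 0% = agonist EC80 plus vehicle and 100% = vehicle without agonist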
TAAR1 ant conf – human TAAR1 antagonism, confirmed; shares compounds with TAAR1 antag; TAAR1-expressing cells, fluorescence antagonist read-out; inhibition, % at 3 µM; hit rate 40% among 2,400; AID 651785; in the data active means inhibition above about 49%;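 further: CHO-Ga16 host cells challenged with agonist PEA near its EC80; 0% = agonist at EC80 plus vehicle and 100% = vehicle with no agonist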
Ga16 nonsel ag – counter-screen for TAAR1 antagonists: nonselective Ga16 agonists; hit rate 18% among 2,400; activation, % at 3 µM; Ga16-expressing cells, calcium fluorescence, agonist counterscreen; shares compounds with TAAR1 antag; in the data active means activation above about 12%;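 further: 0% = vehicle wells and 100% = saturating stimulus response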
TAAR1 ag count – TAAR1 agonism, antagonist counter-screen; shares compounds with TAAR1 antag; hTAAR1 cell line, fluorescence activation, agonist mode; activation, % at 3 µM; hit rate 2% among 2,400; AID 651955; in the data active means activation above about 37%;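 further: CHO cells stably expressing TAAR1 with calcium dye readout; 0% = DMSO vehicle and 100% = full agonist response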
Numbers without * were called inactive. Hits are enriched below; roughly 4% of the tested compounds scored in any of these assays.

Results for O=C(COc1ccccc1-c1ccccc1)NCCN1C(=O)S/C(=C\c2cccnc2)C1=O ?
OX1R antag-1: 15; OX1R antag-2: 3; TAAR1 agonist: 11; CHO parental Ca: -20; TAAR1 antag: 70*; nonsel antag count: 39*; TAAR1 ant conf: 46; Ga16 nonsel ag: 12*; TAAR1 ag count: 9

Results for Cc1ccsc1/C=C1/SC(=O)N(CC(=O)N2CCOCC2)C1=O ?
OX1R antag-1: 37; OX1R antag-2: -7; TAAR1 agonist: 8; CHO parental Ca: -16; TAAR1 antag: -4

How did CCN(Cc1ccncc1)Cc1nc(CC2CC2)no1 do in these assays?
OX1R antag-1: 9; OX1R antag-2: -19; TAAR1 agonist: 0; CHO parental Ca: -16; TAAR1 antag: -2

What do the screens show for `O=C(CSc1nnc(Cc2cccs2)n1CCc1ccccc1)N1CCCc2ccccc21`?
OX1R antag-1: 11; OX1R antag-2: 13; TAAR1 agonist: 19; CHO parental Ca: -8; TAAR1 antag: 57*; nonsel antag count: 22*; TAAR1 ant conf: 58*; Ga16 nonsel ag: 11; TAAR1 ag count: 12

How did COc1ccc(CC(N)c2csc(Nc3ccccn3)n2)cc1 (stereo not given) do in these assays?
TAAR1 agonist: 25; TAAR1 antag: 7

What do the screens show for `Cc1cc2c(c(=O)o1)[C@@]1(C(=O)N(C)c3ccccc31)C1=C(CC(C)(C)OC1=O)O2`?
TAAR1 agonist: 1; TAAR1 antag: -12

How did O=C1NC[C@@H](c2ccccc2)OC(=O)[C@H](Cc2ccc(F)cc2)C/C=C\C[C@H]1CC(=O)N(CCO)Cc1ccccc1 do in these assays?
OX1R antag-1: 12; OX1R antag-2: -25; TAAR1 agonist: 28; CHO parental Ca: -24; TAAR1 antag: 68*; nonsel antag count: 30*; TAAR1 ant conf: 45; Ga16 nonsel ag: 8; TAAR1 ag count: 6

Results for CC/C(=C(/CC)c1ccc(O)cc1)c1ccc(O)cc1 ?
OX1R antag-1: 44; OX1R antag-2: 4; TAAR1 agonist: 0; CHO parental Ca: -3; TAAR1 antag: 57*; nonsel antag count: 23*; TAAR1 ant conf: 37; Ga16 nonsel ag: 4; TAAR1 ag count: 12

How did O=C(NCCCCc1ccccc1)c1cccc(NC(=O)C2CCCCC2)c1 do in these assays?
TAAR1 agonist: 6; TAAR1 antag: 61*; nonsel antag count: 30*; TAAR1 ant conf: 36; Ga16 nonsel ag: 8; TAAR1 ag count: 5

Results for CCOC(=O)C1CCN(C(=O)CNC(=O)c2nn(-c3ccc(OC)c(Cl)c3)c(=O)c3ccccc23)CC1 ?
OX1R antag-1: 21; OX1R antag-2: -33; TAAR1 agonist: 13; CHO parental Ca: -7; TAAR1 antag: 61*; nonsel antag count: 28*; TAAR1 ant conf: 42; Ga16 nonsel ag: 7; TAAR1 ag count: 6

How did CCOc1ccccc1N1CCN(C(=O)c2cc(-c3cc(OC)ccc3OC)nc3ccccc23)CC1 do in these assays?
OX1R antag-1: 18; OX1R antag-2: -30; TAAR1 agonist: 4; CHO parental Ca: -22; TAAR1 antag: 73*; nonsel antag count: 21; TAAR1 ant conf: 43; Ga16 nonsel ag: 6; TAAR1 ag count: 4

Results for CCCCC1OC(CCc2ccccc2)CC2=C1C(=O)OC(C)(C)O2 (stereo not given) ?
TAAR1 agonist: 3; TAAR1 antag: -1

How did CCC(C(=O)Nc1cccnc1Cl)c1ccccc1 (stereo not given) do in these assays?
OX1R antag-1: 4; OX1R antag-2: -15; TAAR1 agonist: 1; CHO parental Ca: -16; TAAR1 antag: -22

Results for CN(Cc1cnn(-c2ccccc2)c1)C(=O)c1cccc(S(=O)(=O)N(C)c2ccccc2)c1 ?
TAAR1 agonist: 3; TAAR1 antag: 63*; nonsel antag count: 35*; TAAR1 ant conf: 42; Ga16 nonsel ag: 9; TAAR1 ag count: 4

Results for COc1cccc(-c2ncn(CCc3ccccc3OC)c2CC(C)C)c1 ?
TAAR1 agonist: 11; TAAR1 antag: 62*; nonsel antag count: 39*; TAAR1 ant conf: 49*; Ga16 nonsel ag: 8; TAAR1 ag count: 38*

Results for Cc1cccc(N2CCN(C(=O)C3CCN(S(=O)(=O)c4cccc5cccnc45)CC3)CC2C)c1 (stereo not given) ?
OX1R antag-1: 20; OX1R antag-2: -11; TAAR1 agonist: 15; CHO parental Ca: -11; TAAR1 antag: 75*; nonsel antag count: 28*; TAAR1 ant conf: 54*; Ga16 nonsel ag: 11; TAAR1 ag count: 9

How did O=C(N/N=C/c1ccc2ncccc2c1)c1cc(-c2cccs2)nc2ccccc12 do in these assays?
OX1R antag-1: 62*; OX1R antag-2: 19; TAAR1 agonist: 3; CHO parental Ca: -18; TAAR1 antag: 57*; nonsel antag count: 27*; TAAR1 ant conf: 44; Ga16 nonsel ag: 5; TAAR1 ag count: 15

How did C#CCN(C[C@@H](CC(C)C)NC(=O)OC(C)(C)C)S(=O)(=O)c1ccc(Br)cc1F do in these assays?
TAAR1 agonist: 2; TAAR1 antag: 51*; nonsel antag count: 16; TAAR1 ant conf: 16; Ga16 nonsel ag: 3; TAAR1 ag count: 2

What do the screens show for `NNC(=O)CNC(c1ccccc1)c1cc(Br)ccc1NC(=O)c1cccc(Cl)c1` (stereo not given)?
OX1R antag-1: 7; OX1R antag-2: -43; TAAR1 agonist: 5; CHO parental Ca: -45; TAAR1 antag: 21

Results for O=S(=O)(Nc1ncccn1)c1ccc(NC(=S)NCCc2ccccc2)cc1 ?
OX1R antag-1: 2; OX1R antag-2: -8; TAAR1 agonist: 33; CHO parental Ca: 6; TAAR1 antag: -8

What do the screens show for `O=C(Nc1scc(-c2ccccc2)c1C(=O)O)c1ccco1`?
OX1R antag-1: 13; OX1R antag-2: -20; TAAR1 agonist: 12; CHO parental Ca: -9; TAAR1 antag: 7

What do the screens show for `O=C1NC[C@@H](c2ccccc2)OC(=O)[C@@H](Cc2ccc(F)cc2)CC/C=C/C[C@H]1CC(=O)N(CCO)Cc1ccccc1`?
OX1R antag-1: 7; OX1R antag-2: -13; TAAR1 agonist: 35; CHO parental Ca: -31; TAAR1 antag: 59*; nonsel antag count: 20; TAAR1 ant conf: 32; Ga16 nonsel ag: 9; TAAR1 ag count: 6
